GSTO1 inh – counter-screen for RBBP9 inhibitors: inhibitors of human GSTO1; recombinant GSTO1, activity-based probe fluorescence polarization; inhibition, % at 5.96 µM; actives 1.1% (n = 300,000);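 active = inhibition above the campaign mean inhibition plus 3 SD, cut at about 35% in these data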;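 also: 0% = GSTO1-1 with DMSO and 100% = wells lacking GSTO1-1 enzyme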
PAD4 FP inh – inhibitors of human PAD4; Q9UM07; inhibition, % at 6.36 µM; recombinant PAD4, RCA probe fluorescence polarization; actives 0.41% (n = 330,000);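 active = percent inhibition above a cutoff equal to the mean of all tested compounds plus 3 SD, cut at about 15% in these data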;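 also: 0% = PAD4 with RCA probe and DMSO and 100% = probe without PAD4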
PP5 inh – inhibitors of human protein phosphatase 5 (PP5); P53041; purified PP5c, OMFP substrate fluorescence; inhibition, % at 6.7 µM; actives 0.18% (n = 320,000); AID 1987;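 active = inhibition above the campaign's mean inhibition across all tested compounds plus 3 SD, cut at about 9.5% in these data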;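 also: 0% = DMSO only and 100% = 100 µM cantharidin control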
Apaf1 inhib – blocks human Apaf-1 apoptosome activity; inhibition, % at 20 µM; reconstituted apoptosome caspase-3 activity, DEVD-Rh110 fluorescence; actives 0.71% (n = 330,000); active = inhibition of at least 40% at 20 µM;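 also: plate controls were DMSO wells for no effect and DEVD-CHO caspase inhibitor wells for full effect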
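System: reconstituted apoptosome with Apaf-1, cytochrome c, caspase-9, procaspase-3, dATP; Signal: Rh110 fluorescence intensity; Schedule: 30 min compound preincubation, 50 min activation, room temperature; Reagent: cytochrome c trigger plus (Z-DEVD)2-Rh110 caspase-3 substrate.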
CTSL1 counter – cathepsin L1 inhibition, PFM18AAP counter-screen. recombinant F. hepatica cathepsin L1, Z-Leu-Arg-MCA fluorescence. inhibition, % at 5.96 µM. actives 0.49% (n = 300,000);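 active = inhibition above the mean of all tested compounds plus 3 SD, set per screening campaign, cut at about 17% in these data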;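 also: 0% = plate median of test compound wells and 100% = 1 µM Z-Phe-Ala-diazomethylketone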
UCH37 inh – human UCH37 deubiquitinating enzyme inhibition; Q9Y5K5; purified proteasome/UCH37, Ub-AMC cleavage fluorescence; inhibition, % (no concentration beside the values); actives 0.33% (n = 330,000); AID 588478;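 active = mean inhibition over replicate wells above about 20%, limit read from the data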;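 also: 0% = compound-free wells with enzyme and 100% = wells lacking proteasome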
Target sequence (Q9Y5K5 whole entry, looked up): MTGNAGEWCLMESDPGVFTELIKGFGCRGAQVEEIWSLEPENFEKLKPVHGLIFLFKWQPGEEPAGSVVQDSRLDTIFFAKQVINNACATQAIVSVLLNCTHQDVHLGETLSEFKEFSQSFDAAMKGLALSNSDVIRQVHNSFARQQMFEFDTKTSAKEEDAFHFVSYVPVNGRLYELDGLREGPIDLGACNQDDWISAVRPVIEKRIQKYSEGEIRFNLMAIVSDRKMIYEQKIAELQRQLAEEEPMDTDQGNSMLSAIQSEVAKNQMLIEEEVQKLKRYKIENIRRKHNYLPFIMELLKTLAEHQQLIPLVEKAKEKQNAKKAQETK
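Material: Human UCH37 enzyme supplied as purified proteasome complex | Schedule: 30 min compound-proteasome preincubation then 25 min substrate reaction, room temperature | Detection: AMC fluorescence from Ub-AMC cleavage, excitation 355 nm, emission 460 nm | Benchmarks: Wells without proteasome as full block, compound-free enzyme plus substrate as uninhibited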
PAD4 confirm – confirmation of human PAD4 inhibitors; shares compounds with PAD4 FP inh; recombinant PAD4, RCA probe fluorescence polarization; inhibition, % at 6.36 µM; actives 28% (n = 1,200);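 active = mean inhibition across replicates above the hit cutoff set by the earlier primary screen, cut at about 15% in these data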;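 also: inhibitors block active-site labeling by the probe so polarization falls; 0% = PAD4 with probe and DMSO and 100% = probe without PAD4 enzyme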
* = called active by the depositor; / = no result given. In the library only some 2% were active in any assay of this set; here they are far more common.

SMILES	GSTO1 inh	PAD4 FP inh	PP5 inh	Apaf1 inhib	CTSL1 counter	UCH37 inh	PAD4 confirm
O=C(CN(c1cccc([N+](=O)[O-])c1)S(=O)(=O)c1ccccc1)NCc1ccccc1	2	-3	2	0	0	0	/
CC(=O)c1cccc(OCc2cc(C(=O)N3CCSCC3)no2)c1	-1	35*	4	6	0	2	6
O=C(O)COc1ccc(C=Nn2cnc3scc(-c4cccs4)c3c2=O)cc1	/	/	/	/	/	12	/
CCCN1CCN(CCCNC(=O)C2CCN(c3nnc(-n4c(C)ccc4C)s3)CC2)CC1	-2	18*	-2	11	0	3	-1
O=c1c(=Cc2ccc([N+](=O)[O-])cc2)sc2n1CCCN=2	/	/	/	/	/	4	/
O=C(NN=C/C=C/c1cccc([N+](=O)[O-])c1)C(O)c1ccccc1 (configuration not stated)	/	/	/	/	/	2	/
O=C(O)CSc1c2ccccc2cc2ccccc12	2	23*	0	-7	-7	-82	20*
COc1cc(C=NNC(=O)c2cccnc2)ccc1OCC(=O)Nc1ccc(C)cc1	/	/	/	/	/	-9	/
Cc1ccc2c(c1)cc(CN(Cc1cccs1)C(=O)c1ccco1)c1nnnn12	4	30*	2	20	-2	2	0
O=c1c2cc(F)ccc2sn1-c1ccccc1	/	41*	5	5	/	4	36*
CCn1c(CSc2ncn[nH]2)nc2cc(C(=O)O)ccc21	6	22*	-1	0	-2	-2	15*
O=C(NC(=S)NC1CCN(Cc2ccccc2)CC1)c1ccc(F)cc1	-7	33*	2	8	-1	2	37*
COc1ccc(C=NNc2cc(C)nc3ccccc23)cc1	/	/	/	/	/	-28	/
CCOC(=O)NC(=O)/C(C#N)=C\Nc1sccc1C(=O)OC	4	35*	-5	2	-3	28*	4
OCCN(CCO)c1ccc(C(c2ccc(Cl)cc2)c2ccc(N(CCO)CCO)cc2Cl)c(Cl)c1	0	15*	5	-9	-5	2	5
O=C(CNC(=O)C1COc2ccccc2O1)NN=Cc1cccc(O)c1 (configuration not stated)	/	/	/	/	/	3	/
COc1ccc(NS(=O)(=O)c2cccc(C(=O)NCC(c3ccccc3)N(C)C)c2)cc1 (configuration not stated)	2	-5	0	22	7	1	/
CC(=O)N(Cc1cc(=O)[nH]c2ccccc12)c1cccc(C)c1	3	53*	3	9	-1	-2	44*
CCCCC1=CC2=CC(=O)C(C)(OC(=O)CCC(=O)OC)C(=O)C2=CO1 (configuration not stated)	8	-7	3	4	-3	/	/
Cc1nnc(N/N=C\c2ccc(-c3ccccc3[N+](=O)[O-])o2)n1N	36*	35*	-2	/	-2	/	-5
CC(C)CCc1c(O)nc(SCC(=O)N2CCCCCC2)[nH]c1=O	4	16*	0	-5	4	/	3
N#Cc1ccc(CON=Cc2ccccc2)cc1	/	/	/	/	/	1	/
O=[N+]([O-])c1ccc(O)c(C=Nn2c(CO)nc3ccccc32)c1	/	/	/	/	/	9	/
CCCC(=O)N(Cc1cc(=O)[nH]c2ccccc12)c1ccccc1C	-3	15*	-1	8	-3	1	17*
COc1ccccc1C=NOC(=O)c1ccc(C)cc1	/	/	/	/	/	3	/
SMILES	GSTO1 inh	PAD4 FP inh	PP5 inh	Apaf1 inhib	CTSL1 counter	UCH37 inh	PAD4 confirm
CCSc1c([N+](=O)[O-])c(=O)n(-c2ccccc2)c2ccccc12	-8	23*	4	13	4	5	21*
Cc1ccc(NC(=O)c2ccc(=O)[nH]n2)cc1C	2	3	-1	3	1	1	/
CCC(=O)c1ccc(-c2ccccc2)cc1	3	1	1	2	1	-5	/
Cc1ccc(C(=O)CNc2cc(C)ccc2C)cc1	2	-2	-2	10	3	1	/
COc1ccc2nc(N3CCC(C)CC3)c(C#N)cc2c1	10	-13	-4	34	2	-28	/
Oc1oc(-c2ccccc2)nc1C=Nc1cccc2ccccc12	-4	-1	-2	4	0	-13	/
NC(=NN=Cc1cccs1)SC1CC(=O)N(c2cccc([N+](=O)[O-])c2)C1=O (configuration not stated)	/	/	/	/	/	4	/
O=C(CN1CCOCC1)NN=Cc1c(O)ccc2ccccc12	/	/	/	/	/	4	/
O=C(O)CN1C(=O)/C(=C\c2ccccc2OCc2ccc(Cl)cc2)SC1=S	4	22*	1	5	-3	/	2
CCn1c(CSc2nnc(-c3ccncc3)n2C)nc2cc(C(=O)O)ccc21	34	52*	-1	-5	-2	-4	62*
